Reference: ChEMBL document CHEMBL1134685, “Antitumor Agents. 211. Fluorinated 2-phenyl-4-quinolone derivatives as antimitotic antitumor agents” (J Med Chem, 2001)

Columns and labels:
Tubulin alpha chain [1] = molecular target: T1, Tubulin alpha chain (Sus scrofa, UniProt P02550); experiment: Inhibition of tubulin polymerization (ITP)
In short: (§1)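 Tubulin polymerization inhibition, with reaction mixtures containing 10 μM tubulin. Result given as IC50.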

Tubulin alpha chain [2] = molecular target: T1, Tubulin alpha chain; experiment: (§2) Inhibition of tubulin polymerization. (ITP); in short: as §1
[3] = Inhibition of in vitro tumor cell growth of […], melanoma; format: functional; details: Homo sapiens
SF-268 = experiment: Inhibition of in vitro tumor cell growth of SF-268, CNS tumor cell line; format: functional; details: Homo sapiens
HCT-116 = experiment: Inhibition of in vitro tumor cell growth of HCT116, colon cancer cell line; format: functional; details: Homo sapiens
NCI-H226 = experiment: Inhibition of tumor cell growth of NCI-H226, non-small-cell lung cell line; format: functional; details: Homo sapiens
SF-295 = experiment: Inhibition of in vitro tumor cell growth of SF-295, CNS tumor cell line; format: functional; details: Homo sapiens
RXF 393 = experiment: Inhibition of in vitro tumor cell growth of RXF-393, renal cancer cell line; format: functional; details: Homo sapiens
K562 = experiment: Inhibition of in vitro tumor cell growth of K-562, leukemia cell line; format: functional; details: Homo sapiens
[4] = molecular target: Tubulin alpha chain (Sus scrofa) (UniProt P02550); experiment: as §2; in short: as §1
OVCAR-3 = experiment: Inhibition of in vitro tumor cell growth of OVCAR-3,ovarian cancer cell line; format: functional; details: Homo sapiens

T1 sequence (P02550 whole entry, looked up): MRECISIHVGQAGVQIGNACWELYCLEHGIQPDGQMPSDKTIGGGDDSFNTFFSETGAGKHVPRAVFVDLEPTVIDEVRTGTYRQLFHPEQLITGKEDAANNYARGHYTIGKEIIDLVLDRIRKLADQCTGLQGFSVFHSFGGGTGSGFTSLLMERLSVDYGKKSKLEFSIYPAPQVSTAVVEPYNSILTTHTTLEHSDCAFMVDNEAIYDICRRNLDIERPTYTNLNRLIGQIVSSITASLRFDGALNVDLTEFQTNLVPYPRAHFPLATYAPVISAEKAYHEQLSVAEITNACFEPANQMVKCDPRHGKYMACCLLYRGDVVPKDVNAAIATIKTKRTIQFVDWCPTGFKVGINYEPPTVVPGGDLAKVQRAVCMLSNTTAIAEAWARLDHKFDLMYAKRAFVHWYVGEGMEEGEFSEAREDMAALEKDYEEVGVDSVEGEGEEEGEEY
Tubulin alpha chain (Sus scrofa), sequence (P02550 whole entry, looked up): as above

| Compound | IC50 (Tubulin alpha chain [1]) [µM] | IC50 (Tubulin alpha chain [2]) [µM] | GI50 (HCT-116) [µM] | GI50 (NCI-H226) [µM] | GI50 (K562) [µM] | IC50 [4] [µM] | GI50 (OVCAR-3) [µM] | GI50 [3] [µM] | GI50 (SF-268) [µM] | GI50 (SF-295) [µM] | GI50 (RXF 393) [µM] |
| --- | --- | --- | --- | --- | --- | --- | --- | --- | --- | --- | --- |
| CCOC(=O)CCCOc1cc(-c2ccccc2F)nc2cc3c(cc12)OCO3 |  | > 40 | > 100 |  |  |  |  | 57.5 | > 100 |  |  |
| O=c1cc(-c2ccccc2F)[nH]c2ccc(N3CCCC3)cc12 |  |  |  |  | 0.0324 | 0.46 |  | < 0.01 | 0.0389 |  | < 0.01 |
| O=c1[nH]c(/C=C/c2ccccc2)nc2ccccc12 |  | 5 |  |  |  |  |  |  |  |  |  |
| Fc1ccccc1-c1cc(S)c2cc3c(cc2n1)OCO3 |  |  | 5.5 | 16.6 | 56.2 |  | 21.4 | 4.07 | 20 | 11.7 | 29.5 |
| O=c1cc(-c2ccccc2F)[nH]c2cc3c(cc12)OCO3 | 0.68 |  |  |  |  |  |  | 0.0209 |  |  |  |
| Cn1c(-c2ccccc2)cc(=O)c2ccccc21 |  | > 40 |  |  |  |  |  |  |  |  |  |

Further lines, with some results ahead:

| IC50 (Tubulin alpha chain [1]) [µM] | IC50 (Tubulin alpha chain [2]) [µM] | GI50 (HCT-116) [µM] | GI50 (NCI-H226) [µM] | GI50 (K562) [µM] | IC50 [4] [µM] | GI50 (OVCAR-3) [µM] | Compound | GI50 [3] [µM] | GI50 (SF-268) [µM] | GI50 (SF-295) [µM] | GI50 (RXF 393) [µM] |
| --- | --- | --- | --- | --- | --- | --- | --- | --- | --- | --- | --- |
| 7.3 |  |  |  |  |  |  | Oc1cc(-c2ccccc2)nc2ccccc12 |  |  |  |  |
|  | > 40 | 72.4 | > 100 | 38 |  |  | CCOC(=O)COc1cc(-c2ccccc2F)nc2cc3c(cc12)OCO3 | 72.4 | > 100 | > 100 | > 100 |
|  | > 20 | > 100 | > 100 | > 100 |  | > 100 | O=C(O)COc1cc(-c2ccccc2F)nc2cc3c(cc12)OCO3 | > 100 | > 100 | > 100 | > 100 |
|  | 12 |  |  |  |  |  | O=C(O)CCCOc1cc(-c2ccccc2F)nc2cc3c(cc12)OCO3 |  |  |  |  |
